# Legend:
# Escherichia coli [1] = experiment: Compound was tested for antimicrobial activity in mice infected with Escherichia coli KC-14 after peroral administration; format: functional; details: po
# Outline: (§1)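 Male ddy mice (20 ± 2 g), groups of 10, were infected ip with 0.5 mL of bacteria at 10 or 100 times the 50% lethal dose. Compound was suspended in 0.5% sodium carboxymethyl cellulose and given orally 1 h postinfection. Survival was scored after 1 week.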
# Proteus vulgaris = experiment: Compound was tested for antimicrobial activity against Proteus vulgaris OX-19; format: functional
# Outline: (§2)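 Agar dilution on Mueller-Hinton agar with serial 2-fold dilutions; plate concentrations 0.006 to 100 µg/mL. Inoculum about 10^6 cfu/mL. Plates incubated at 37 °C for 18 h. MIC is the lowest concentration preventing visible growth.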
# Escherichia coli [2] = experiment: Compound was tested for antimicrobial activity against Escherichia coli KC-14; format: functional; outline: as §2
# Serratia marcescens = experiment: Compound was tested for antimicrobial activity against Serratia marcescens 16; format: functional; outline: as §2
# Staphylococcus aureus = experiment: Compound was tested for antimicrobial activity against Staphylococcus aureus FDA207PJC-1; format: functional; design: unit: µg/mL; outline: as §2
# Bacillus subtilis = experiment: Compound was tested for antimicrobial activity against Bacillus subtilis ATCC 6633; format: functional; outline: as §2
# Pseudomonas aeruginosa = experiment: Compound was tested for antimicrobial activity against Pseudomonas aeruginosa PAO1; format: functional; outline: as §2
# Klebsiella pneumoniae = experiment: Compound was tested for antimicrobial activity against Klebsiella pneumonia IFO3512; format: functional; outline: as §2
# Mus musculus [3] = experiment: Serum Levels in mice, after oral administration at a dose of 100 mg/kg p.o. at 2 hr; format: functional, organism-based; design: dose 100 mg/kg
# Outline: (§3)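 Mice were given compound orally as a suspension in 0.5% sodium carboxymethyl cellulose at 100 mg/kg (NFLX-equivalent dose). Animals were killed by bleeding at 0.5, 1.0, 2.0 and 4.0 h. Serum norfloxacin and parent compound were measured by HPLC.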
# Mus musculus [4] = experiment: Serum concentration in mice, after oral administration at a dose of 100 mg/kg p.o. at 5 hr; format: functional, organism-based; design: dose 100 mg/kg
# Mus musculus [5] = experiment: Compound was tested for antimicrobial activity in mice infected with Escherichia coli KC-14, po; format: functional; outline: as §1
# Mus musculus [6] = experiment: Serum concentration in mice, after oral administration at a dose of 50 mg/kg p.o. at 2 hr; format: functional, organism-based; design: dose 50 mg/kg
# Mus musculus [7] = experiment: Serum concentration in mice, after oral administration at a dose of 100 mg/kg p.o. at 1 hr; format: functional, organism-based; design: dose 100 mg/kg; outline: as §3
# Mus musculus [8] = experiment: Serum Levels in mice, after oral administration at a dose of 100 mg/kg p.o. at 0.5 h; format: functional, organism-based; design: dose 100 mg/kg; outline: as §3
# Mus musculus [9] = experiment: Serum concentration in mice, after oral administration at a dose of 100 mg/kg p.o. at 0.5 h; format: functional, organism-based; design: dose 100 mg/kg; outline: as §3
# Mus musculus [10] = experiment: Serum Levels in mice, after oral administration at a dose of 100 mg/kg p.o. at 5 hr; format: functional, organism-based; design: dose 100 mg/kg
# Mus musculus [11] = experiment: Serum Levels in mice, after oral administration at a dose of 100 mg/kg p.o. at 1 hr; format: functional, organism-based; design: dose 100 mg/kg; outline: as §3
# Mus musculus [12] = experiment: (§4) Serum concentration in mice, after oral administration at a dose of 100 mg/kg p.o. at 2 hr; format: functional, organism-based; design: dose 100 mg/kg; outline: as §3
# Mus musculus [13] = experiment: as §4; format: functional, organism-based; design: dose 100 mg/kg; remark: listed apart in the source
# Outline: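 Compound was suspended in 0.5% sodium carboxymethyl cellulose and given orally to mice at 100 mg/kg, as a dose equivalent to 100 mg/kg NFLX. Mice were killed by bleeding at 0.5, 1.0, 2.0 and 4.0 h. Serum NFLX and parent compound were each measured by HPLC.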
# [14] = Compound was evaluated for area under curve doses in […] at 100 mg/kg po; format: functional, organism-based; design: dose 100 mg/kg
# Mus musculus [15] = experiment: Compound was tested for antimicrobial activity in mice infected with Pseudomonas aeruginosa E2,po; format: functional
# Outline: (§5)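 Male ddy mice (20 ± 2 g, groups of 10) received an intraperitoneal inoculum of 0.5 mL bacterial dilution at 10 or 100 times the 50% lethal dose. Compound was suspended in 0.5% sodium carboxymethyl cellulose and given orally 1 h postinfection.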
# Mus musculus [16] = experiment: Compound was tested for antimicrobial activity in mice infected with Staphylococcus aureus smith, po; format: functional; outline: as §1
# [17] = Lethal dose was measured in rat after oral administration; format: toxicity, organism-based; details: in vivo
# Outline: (§6)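 Each compound was suspended in 0.5% cmc and given by the stated route. Deaths were counted within 1 week, and LD50 was calculated by the method of Weil.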
# [18] = Lethal dose was measured in rat after iv administration; format: toxicity, organism-based; details: in vivo; outline: as §6
# Mus musculus [19] = experiment: Compound was tested for antimicrobial activity in mice infected with Staphylococcus aureus smith. po; format: functional; outline: as §5
smiles,measurement,setting,value
CCn1cc(C(=O)O)c(=O)c2cc(F)c(N3CCN(C(C)(C)C(C)=O)CC3)cc21,ED50,Escherichia coli [1],6.06 mg/kg
same,Activity,Proteus vulgaris,1.56
same,Activity,Escherichia coli [2],3.13
same,Activity,Serratia marcescens,6.25
same,Activity,Staphylococcus aureus,0.78
same,Activity,Bacillus subtilis,0.39
same,Activity,Pseudomonas aeruginosa,6.25
same,Activity,Klebsiella pneumoniae,0.39
CCn1cc(C(=O)O)c(=O)c2cc(F)c(N3CCN(CC(C)O)CC3)cc21 (stereo not given),ED50,Escherichia coli [1],3.9 mg/kg
same,Serum level,Mus musculus [3],11.8 µg/mL
same,Serum concentration,Mus musculus [4],2.82 µg/mL
same,ED50,Mus musculus [5],3.5 mg/kg
same,Serum concentration,Mus musculus [6],4.48 µg/mL
same,Activity,Proteus vulgaris,0.78
same,Activity,Escherichia coli [2],0.78
same,Serum concentration,Mus musculus [7],20.2 µg/mL
same,Serum level,Mus musculus [8],13.6 µg/mL
same,Activity,Serratia marcescens,3.12
same,Serum concentration,Mus musculus [9],19.5 µg/mL
same,Serum level,Mus musculus [10],2.21
same,Activity,Staphylococcus aureus,0.39
same,Serum level,Mus musculus [11],27.1
same,Activity,Bacillus subtilis,0.78
same,Activity,Pseudomonas aeruginosa,6.25
same,Activity,Klebsiella pneumoniae,0.2
same,Serum concentration,Mus musculus [12],6.93 µg/mL
CCn1cc(C(=O)O)c(=O)c2cc(F)c(N3CCN(CC(=O)C(C)(C)C)CC3)cc21,ED50,Escherichia coli [1],7.13 mg/kg
same,Serum concentration,Mus musculus [4],6.73 µg/mL
same,Activity,Proteus vulgaris,3.13
same,Activity,Escherichia coli [2],12.5
same,Serum concentration,Mus musculus [7],15.4 µg/mL
same,Activity,Serratia marcescens,<100
same,Serum concentration,Mus musculus [9],19.6 µg/mL
same,Activity,Staphylococcus aureus,0.78
same,Activity,Bacillus subtilis,0.78
same,Activity,Pseudomonas aeruginosa,50
same,Serum concentration,Mus musculus [13],9.4 µg/mL
same,Activity,Klebsiella pneumoniae,0.78
CCn1cc(C(=O)O)c(=O)c2cc(F)c(N3CCN(CCC(C)=O)CC3)cc21,ED50,Escherichia coli [1],2.34 mg/kg
same,AUC,[14],12.9
same,Serum concentration,Mus musculus [4],1.18 µg/mL
same,Activity,Proteus vulgaris,0.2
same,Activity,Escherichia coli [2],0.78
same,Serum concentration,Mus musculus [7],3.55 µg/mL
same,Activity,Serratia marcescens,0.78
same,Serum concentration,Mus musculus [9],7.06 µg/mL
same,Activity,Staphylococcus aureus,0.78
same,Activity,Bacillus subtilis,0.39
same,Activity,Pseudomonas aeruginosa,0.78
same,Serum concentration,Mus musculus [13],2.22 µg/mL
same,Activity,Klebsiella pneumoniae,0.2
CCn1cc(C(=O)O)c(=O)c2cc(F)c(N3CCN(CC(C)=O)CC3)cc21,ED50,Escherichia coli [1],0.95 mg/kg
same,ED50,Mus musculus [15],18.5 mg/kg
same,Serum concentration,Mus musculus [4],0.46 µg/mL
same,Serum concentration,Mus musculus [6],8.88 µg/mL
same,Activity,Proteus vulgaris,0.78
same,Activity,Escherichia coli [2],1.56
same,Serum concentration,Mus musculus [7],7.29 µg/mL
same,Activity,Serratia marcescens,6.25
same,ED50,Mus musculus [16],12.6 mg/kg
same,Serum concentration,Mus musculus [9],23.6 µg/mL
same,LD50,[17],> 4000 mg/kg
same,Activity,Staphylococcus aureus,0.39
same,Activity,Bacillus subtilis,0.39
same,Activity,Pseudomonas aeruginosa,6.25
same,Serum concentration,Mus musculus [13],2.69 µg/mL
same,Activity,Klebsiella pneumoniae,0.2
same,LD50,[18],684 mg/kg
CCn1cc(C(=O)O)c(=O)c2cc(F)c(N3CCN(C(C)C(C)=O)CC3)cc21 (stereo not given),ED50,Escherichia coli [1],3.53 mg/kg
same,Activity,Proteus vulgaris,1.56
same,Activity,Escherichia coli [2],3.13
same,Activity,Serratia marcescens,12.5
same,Activity,Staphylococcus aureus,0.78
same,Activity,Bacillus subtilis,0.78
same,Activity,Pseudomonas aeruginosa,12.5
same,Activity,Klebsiella pneumoniae,0.78
CCn1cc(C(=O)O)c(=O)c2cc(F)c(N3CCNCC3)cc21 [NORFLOXACIN],ED50,Escherichia coli [1],4.38 mg/kg
same,ED50,Mus musculus [15],59 mg/kg
same,Activity,Proteus vulgaris,0.2
same,Activity,Escherichia coli [2],0.39
same,Activity,Serratia marcescens,0.78
same,ED50,Mus musculus [19],36.4 mg/kg
same,Activity,Staphylococcus aureus,0.39
same,Activity,Bacillus subtilis,0.39
same,Activity,Pseudomonas aeruginosa,0.78
same,Activity,Klebsiella pneumoniae,0.2
same,LD50,[18],314 mg/kg
CCn1cc(C(=O)O)c(=O)c2cc(F)c(N3CCN(CC(=O)c4ccccc4)CC3)cc21,ED50,Escherichia coli [1],> 7.5 mg/kg
same,Activity,Proteus vulgaris,0.39
same,Activity,Escherichia coli [2],0.78
same,Activity,Serratia marcescens,1.56
same,Activity,Staphylococcus aureus,0.78
same,Activity,Bacillus subtilis,0.78
same,Activity,Pseudomonas aeruginosa,1.56
same,Activity,Klebsiella pneumoniae,0.78

# Reference: ChEMBL document CHEMBL1123243, “Studies on prodrugs. 5. Synthesis and antimicrobial activity of N-(oxoalkyl)norfloxacin derivatives” (J Med Chem, 1986)
